The source made the active and inactive calls. No cut-off for these calls is given here.
Key:
[1] = target: T1, Epidermal growth factor receptor (Homo sapiens, UniProt P00533); test: Inhibition of recombinant human EGFR expressed in baculovirus by fluorescence based assay
[2] = target: Receptor tyrosine-protein kinase erbB-2 (Homo sapiens, UniProt P04626); test: Inhibition of His-tagged human recombinant Her2 (676 to 1255 residues) expressed in baculovirus by fluorescence based assay
Procedure, shortened: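 Her2 kinase activity was measured with an outsourced kinase-profiling service. It used a fluorescence-based coupled-enzyme format that exploits the differing sensitivity of phosphorylated and non-phosphorylated peptide substrates to proteolytic cleavage.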

[3] = Antiproliferative activity against gefitinib-sensitive human PC9 cells assessed as cell viability after 72 hrs by cell titer-glo luminescence assay; format: functional, cell-based; conditions: PC-9, 72 h
[4] = Antiproliferative activity against gefitinib-resistant human PC9/GR4 cells expressing Del19/T790M double mutant assessed as cell viability after 72 hrs by cell titer-glo luminescence assay; format: functional, cell-based; conditions: PC9/GR4, 72 h
[5] = target: T1, Epidermal growth factor receptor; conditions: PC-9, at 10 µM
[6] = tested on: Epidermal growth factor receptor (Homo sapiens), P00533 [UNDEFINED MUTATION]; conditions: PC9/GR4, at 10 µM
[7] = target: T1, Epidermal growth factor receptor; conditions: PC-9, at 10 µM; remark: listed apart in the source
[8] = tested on: Epidermal growth factor receptor (Homo sapiens), P00533 [UNDEFINED MUTATION]; conditions: PC9/GR4, at 10 µM; remark: listed apart in the source
[9] = tested on: Epidermal growth factor receptor (Homo sapiens), P00533 [L858R,T790M]; test: Inhibition of EGFR L858R/T790M double mutant (unknown origin) expressed in mouse BaF/3 cells assessed as cell growth inhibition at 10 uM after 72 hrs by MTS assay; format: cell-based
Procedure, shortened: (§1)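 Ba/F3 cells carrying the listed double-mutant EGFR were exposed to 10 uM compound, and growth was read by MTS assay as percent growth relative to DMSO-treated cells. Experiments were repeated at least three times.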

[10] = tested on: Epidermal growth factor receptor (Homo sapiens), P00533 [UNDEFINED MUTATION]; test: Inhibition of EGFR Del19/T790M double mutant (unknown origin) expressed in mouse BaF/3 cells assessed as cell growth inhibition at 10 uM after 72 hrs by MTS assay; format: cell-based; procedure, shortened: as §1
[11] = Cytotoxicity against human BT474 cells expressing Her2 assessed as reduction in cell viability after 72 hrs by cell titer-glo luminescence assay; format: functional, cell-based; conditions: BT-474, 72 h
[12] = Potency index, ratio of gefitinib IC50 to compound IC50 for human PC9/GR4 cells expressing Del19/T790M double mutant; format: functional

Chain of Receptor tyrosine-protein kinase erbB-2 (P04626 whole entry, the tested form may be a part): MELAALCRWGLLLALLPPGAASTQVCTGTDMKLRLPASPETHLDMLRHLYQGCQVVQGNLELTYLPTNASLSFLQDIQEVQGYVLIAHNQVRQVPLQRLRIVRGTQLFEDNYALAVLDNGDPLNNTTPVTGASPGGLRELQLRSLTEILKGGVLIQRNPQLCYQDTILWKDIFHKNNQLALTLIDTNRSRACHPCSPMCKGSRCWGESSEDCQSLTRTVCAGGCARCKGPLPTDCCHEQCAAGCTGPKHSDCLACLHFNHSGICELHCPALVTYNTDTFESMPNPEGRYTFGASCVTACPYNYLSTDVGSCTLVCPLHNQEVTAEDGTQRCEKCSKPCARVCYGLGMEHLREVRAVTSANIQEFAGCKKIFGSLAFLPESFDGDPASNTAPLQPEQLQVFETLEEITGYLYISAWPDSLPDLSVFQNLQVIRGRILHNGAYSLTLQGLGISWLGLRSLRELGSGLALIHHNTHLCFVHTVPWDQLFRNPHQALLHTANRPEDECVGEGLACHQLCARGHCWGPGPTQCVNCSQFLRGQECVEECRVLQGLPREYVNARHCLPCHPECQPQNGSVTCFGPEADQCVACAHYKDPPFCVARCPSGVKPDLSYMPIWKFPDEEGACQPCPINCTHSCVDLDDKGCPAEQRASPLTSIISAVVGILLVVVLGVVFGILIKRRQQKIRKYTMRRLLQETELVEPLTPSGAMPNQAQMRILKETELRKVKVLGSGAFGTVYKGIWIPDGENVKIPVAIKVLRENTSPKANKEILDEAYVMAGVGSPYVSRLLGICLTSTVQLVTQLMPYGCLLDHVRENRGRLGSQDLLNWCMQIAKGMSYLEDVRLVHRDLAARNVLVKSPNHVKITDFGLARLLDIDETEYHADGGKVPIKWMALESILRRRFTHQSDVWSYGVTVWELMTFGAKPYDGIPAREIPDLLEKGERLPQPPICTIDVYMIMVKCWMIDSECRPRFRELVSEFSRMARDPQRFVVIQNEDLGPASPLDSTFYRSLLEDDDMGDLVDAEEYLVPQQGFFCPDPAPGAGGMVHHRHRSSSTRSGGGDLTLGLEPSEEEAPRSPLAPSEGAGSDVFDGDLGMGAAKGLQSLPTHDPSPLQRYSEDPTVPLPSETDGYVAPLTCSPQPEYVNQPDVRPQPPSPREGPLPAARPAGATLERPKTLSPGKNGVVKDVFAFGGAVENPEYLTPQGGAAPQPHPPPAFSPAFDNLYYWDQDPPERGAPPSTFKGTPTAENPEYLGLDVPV

O=C(NCCN1CCCCC1)Nc1ccc2ncnc(Nc3cccc(Br)c3)c2c1
IC50 [1]: 0.772 nM

Fc1cccc(COc2ccc(Nc3ncnc4ccc(NC(=S)NCCCN5CCOCC5)cc34)cc2Cl)c1
IC50 [1]: 1.5 nM | IC50 [2]: 12.1 nM

Fc1ccc(Nc2ncnc3ccc(NC(=S)NCCCN4CCOCC4)cc23)cc1Cl
IC50 [1]: < 0.495 nM

Fc1ccc(Nc2ncnc3ccc(NC(=S)NCCN4CCOCC4)cc23)cc1Cl
IC50 [1]: 2.25 nM

CC(=O)Nc1ccc2ncnc(Nc3ccc(F)c(Cl)c3)c2c1
IC50 [1]: 0.662 nM | IC50 [3]: 225 nM | IC50 [4]: 12600 nM | inhibition [5]: Active | inhibition [6]: Active | inhibition [7]: Active | inhibition [8]: Active

O=C(NCCN1CCCCC1)Nc1ccc2ncnc(Nc3ccc(F)c(Cl)c3)c2c1
IC50 [1]: 1.06 nM

S=C(NCCN1CCOCC1)Nc1ccc2ncnc(Nc3ccc(Cl)cc3)c2c1
IC50 [1]: 5.06 nM

Fc1ccc(Nc2ncnc3ccc(NC(=S)NCCN4CCCCC4)cc23)cc1Cl
IC50 [1]: 3.7 nM

O=C(NCCN1CCOCC1)Nc1ccc2ncnc(Nc3ccc(F)c(Cl)c3)c2c1
IC50 [1]: 2.92 nM

C#Cc1cccc(Nc2ncnc3ccc(NC(N)=O)cc23)c1
IC50 [1]: 2.22 nM

CC(=O)Nc1ccc2ncnc(Nc3ccc(OCc4cccc(F)c4)c(Cl)c3)c2c1
IC50 [1]: 3.96 nM | IC50 [2]: 32.3 nM | growth inhibition (GI) [9]: Active | growth inhibition (GI) [10]: Active | IC50 [3]: 662 nM | IC50 [4]: 8310 nM | IC50 [11]: 57 nM | inhibition [5]: Active | inhibition [6]: Active | inhibition [7]: Active | inhibition [8]: Active

O=C(NCCN1CCOCC1)Nc1ccc2ncnc(Nc3cccc(Br)c3)c2c1
IC50 [1]: 1.43 nM

O=C(NCCN1CCCCC1)Nc1ccc2ncnc(Nc3ccc(OCc4cccc(F)c4)c(Cl)c3)c2c1
IC50 [2]: 19.2 nM | growth inhibition (GI) [9]: Active | growth inhibition (GI) [10]: Active | IC50 [3]: 1580 nM | IC50 [4]: 2160 nM | Ratio IC50 [12]: 8 | IC50 [11]: 760 nM | inhibition [5]: Active | inhibition [6]: Active | inhibition [7]: Active | inhibition [8]: Active

C#Cc1cccc(Nc2ncnc3ccc(NC(C)=O)cc23)c1
IC50 [1]: 2.04 nM

Fc1cccc(COc2ccc(Nc3ncnc4ccc(NC(=S)NCCN5CCOCC5)cc34)cc2Cl)c1
IC50 [1]: 2.26 nM | IC50 [2]: 33.1 nM

CS(=O)(=O)CCNCc1ccc(-c2ccc3ncnc(Nc4ccc(OCc5cccc(F)c5)c(Cl)c4)c3c2)o1 [LAPATINIB]
IC50 [11]: 31 nM

S=C(NCCN1CCOCC1)Nc1ccc2ncnc(Nc3cccc(Br)c3)c2c1
IC50 [1]: 1.81 nM

NC(=O)Nc1ccc2ncnc(Nc3ccc(F)c(Cl)c3)c2c1
IC50 [1]: 0.854 nM | IC50 [3]: 961 nM | IC50 [4]: 21700 nM | inhibition [5]: Active | inhibition [6]: Active | inhibition [7]: Active | inhibition [8]: Active

Fc1cccc(COc2ccc(Nc3ncnc4ccc(NC(=S)NCCN5CCCCC5)cc34)cc2Cl)c1
IC50 [2]: 40.6 nM | growth inhibition (GI) [9]: Active | growth inhibition (GI) [10]: Active | IC50 [3]: 2160 nM | IC50 [4]: 5700 nM | Ratio IC50 [12]: 3 | IC50 [11]: 340 nM | inhibition [5]: Active | inhibition [6]: Active | inhibition [7]: Active | inhibition [8]: Active

S=C(NCCN1CCOCC1)Nc1ccc2ncnc(Nc3ccc(Cl)c(Cl)c3)c2c1
IC50 [1]: 9.05 nM

NC(=O)Nc1ccc2ncnc(Nc3ccc(OCc4cccc(F)c4)c(Cl)c3)c2c1
IC50 [1]: 2.03 nM | IC50 [2]: 26.8 nM

NC(=O)Nc1ccc2ncnc(Nc3ccc(Br)cc3)c2c1
IC50 [1]: 0.803 nM

— ChEMBL document CHEMBL3813636, “Toward discovery of mutant EGFR inhibitors; Design, synthesis and in vitro biological evaluation of potent 4-arylamino-6-ureido and thioureido-quinazoline derivatives” (Bioorg Med Chem, 2016)
